From ChEMBL document CHEMBL1212872, “Dual inhibitors of inosine monophosphate dehydrogenase and histone deacetylase based on a cinnamic hydroxamic acid core structure” (Bioorg Med Chem, 2010)

Columns and labels:
[1] = Inhibition of nuclear extract HDAC
Summary of the method: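 HDAC nuclear extract tested with a commercial HDAC activity/inhibitor screening kit per its protocol. Inhibitors were dissolved in DMSO or methanol. IC50 from a variable-slope sigmoidal fit of end-point fractional fluorescence. Autofluorescence corrected using a compound concentration curve run under background-well conditions.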

[2] = system: K562; assay: Antiproliferative activity against human K562 cells after 72 hrs by MTS assay; type: functional, cell-based; conditions: K562, 72 h
[3] = molecular target: Inosine-5'-monophosphate dehydrogenase 1 (Homo sapiens, UniProt P20839); assay: Inhibition of human IMPDH1; conditions: read-out: Ki(app)
Summary of the method: (§1)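 Run in duplicate with IMPDH1 at 150 nM or IMPDH2 at 50 nM, across a range of inhibitor concentrations. Buffer: 50 mM Tris pH 8.0, 100 mM KCl, 1 mM DTT, with 100 µM IMP and 100 µM NAD, at 25 °C. NADH formation followed at 340 nm. IC50 from a variable-slope sigmoidal fit of steady-state velocities; apparent Ki from the Morrison equation.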

[4] = molecular target: Inosine-5'-monophosphate dehydrogenase 2 (Homo sapiens, UniProt P12268); assay: Inhibition of human IMPDH2; conditions: read-out: Ki(app); summary of the method: as §1

Sequence of Inosine-5'-monophosphate dehydrogenase 1 (P20839 whole entry): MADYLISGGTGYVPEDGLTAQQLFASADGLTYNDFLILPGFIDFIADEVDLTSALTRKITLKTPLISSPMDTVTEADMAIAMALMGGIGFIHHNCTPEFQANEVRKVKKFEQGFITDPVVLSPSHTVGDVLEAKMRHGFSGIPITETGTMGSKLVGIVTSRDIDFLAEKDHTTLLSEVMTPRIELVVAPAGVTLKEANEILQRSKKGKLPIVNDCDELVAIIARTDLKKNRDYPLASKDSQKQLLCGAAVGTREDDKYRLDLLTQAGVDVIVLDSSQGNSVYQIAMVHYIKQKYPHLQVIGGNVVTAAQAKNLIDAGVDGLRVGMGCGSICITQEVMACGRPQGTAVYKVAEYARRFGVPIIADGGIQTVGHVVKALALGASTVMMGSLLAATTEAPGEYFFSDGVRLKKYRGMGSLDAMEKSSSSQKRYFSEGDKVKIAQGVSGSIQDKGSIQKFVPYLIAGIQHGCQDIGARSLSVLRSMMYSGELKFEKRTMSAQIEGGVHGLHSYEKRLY

For `COc1cc(NC(=O)NCc2ccc(/C=C/C(=O)NO)cc2)ccc1-c1cnco1`, the IC50 [1] was 26 nM, the IC50 [2] was 3.5 µM and the Ki [3] was 7.8 µM. It also gave a Ki [4] of 1200 nM.

Molecule `COc1cc(NC(=O)NCc2cccc(/C=C/C(=O)NO)c2)ccc1-c1cnco1` has an IC50 [1] of 830 nM, an IC50 [2] of 18 µM and a Ki [3] of 2.3 µM. For the same molecule, the Ki [4] was 340 nM.

For `COc1cc(NC(=O)NCc2ccc(/C=C/C(=O)NO)cc2)ccc1C#N`, the IC50 [1] was 36 nM, the Ki [3] was greater than 100 µM and the Ki [4] was 11000 nM.

`COc1cc(NC(=O)NCc2cccc(/C=C/C(=O)NO)c2)ccc1C#N` gave an IC50 [1] of 640 nM, an IC50 [2] of 28 µM and a Ki [3] of 44 µM. It also gave a Ki [4] of 2600 nM.

Molecule `COc1cc(NC(=O)C(=O)NCc2ccc(/C=C/C(=O)NO)cc2)ccc1-c1cnco1` has an IC50 [1] of 230 nM, an IC50 [2] of 5.3 µM and a Ki [3] of 17 µM. The Ki [4] was 1400 nM.

Work on `COc1cc(NC(=O)C(=O)NCc2cccc(/C=C/C(=O)NO)c2)ccc1-c1cnco1` yielded an IC50 [1] of 890 nM, an IC50 [2] greater than 100 µM and a Ki [3] of 4.4 µM. It also gave a Ki [4] of 1500 nM.

`COc1cc(NC(=O)Nc2ccc(/C=C/C(=O)NO)cc2)ccc1-c1cnco1` showed an IC50 [1] of 550 nM, an IC50 [2] of 4.9 µM and a Ki [3] of 0.3 µM. For the same molecule, the Ki [4] was 250 nM.

Work on `COc1cc(NC(=O)Nc2cccc(/C=C/C(=O)NO)c2)ccc1-c1cnco1` yielded an IC50 [1] of 3000 nM, an IC50 [2] greater than 100 µM and a Ki [3] of 0.58 µM. It also gave a Ki [4] of 120 nM.

In the case of `COc1cc(NC(=O)Nc2ccc(/C=C/C(=O)NO)cc2)ccc1C#N`, the IC50 [1] is reported as 630 nM, the IC50 [2] is reported as 4 µM and the Ki [3] is reported as 1.2 µM. It also gave a Ki [4] of 230 nM.

For `COc1cc(NC(=O)Nc2cccc(/C=C/C(=O)NO)c2)ccc1C#N`, the IC50 [1] was 3400 nM, the IC50 [2] was 38 µM and the Ki [3] was 8.2 µM. For the same molecule, the Ki [4] was 1200 nM.

`COc1cc(NC(=O)C(=O)Nc2ccc(/C=C/C(=O)NO)cc2)ccc1-c1cnco1` showed an IC50 [1] of 17000 nM, an IC50 [2] of 72 µM and a Ki [3] of 7.1 µM. For the same molecule, the Ki [4] was 1800 nM.

For `COc1cc(NC(=O)C(=O)Nc2cccc(/C=C/C(=O)NO)c2)ccc1-c1cnco1`, the IC50 [1] was 1800 nM, the IC50 [2] was 28 µM and the Ki [3] was 0.46 µM. It also gave a Ki [4] of 200 nM.
